# Results published in PMC2745822 (The Journal of pharmacology and experimental therapeutics, 2008).
# Like-named read-outs stand apart in the source and are kept apart here.
# Assays:
# M1 = molecular target: T1, M1 (Homo sapiens, UniProt P11229); assay: Millipore GPCR Profiler functional screen, M1; format: cell-based; details: full agonist CRC
# T1 sequence (P11229 1-460): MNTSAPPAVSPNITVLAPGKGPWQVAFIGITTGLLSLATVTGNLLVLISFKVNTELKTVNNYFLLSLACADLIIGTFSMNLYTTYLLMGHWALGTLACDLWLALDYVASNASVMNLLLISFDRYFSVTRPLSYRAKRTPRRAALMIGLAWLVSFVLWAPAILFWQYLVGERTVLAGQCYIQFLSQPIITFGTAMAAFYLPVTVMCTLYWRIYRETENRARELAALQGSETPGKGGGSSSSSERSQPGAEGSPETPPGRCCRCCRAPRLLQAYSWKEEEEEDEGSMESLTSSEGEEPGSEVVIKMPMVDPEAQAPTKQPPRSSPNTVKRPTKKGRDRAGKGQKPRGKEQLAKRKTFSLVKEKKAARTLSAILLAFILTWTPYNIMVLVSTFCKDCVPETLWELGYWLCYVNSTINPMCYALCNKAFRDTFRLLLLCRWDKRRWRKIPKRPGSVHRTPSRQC
# [1] = Formulation into homogeneous dosing solution; format: physicochemical; details: vehicles acceptable for in vivo studies
# How it was run: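 Test compound was jet-milled to uniform nanoparticles before vehicle formulation. It was then dissolved at 56.6 mg/ml in 10% Tween 80 in double-deionized water, with pH adjusted to about 7.0 using 1 N NaOH. The mixture was sonicated until a uniform homogeneous solution formed, for intraperitoneal dosing.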
# M3 mAChR = M3 mAChR (Homo sapiens, UniProt P20309); assay: Calcium mobilization selectivity assay, CHO K1 cells expressing M3; format: cell-based; details: 30 µM compound
# How it was run: (§1)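 CHO K1 cells stably expressing rat M1 or human M3 or M5, coupled through endogenous Gq. Seeded 50,000 cells/well and held overnight in antibiotic-free medium at 37°C/5% CO2. Loaded with 2 µM Fluo-4 AM for 45 min at 37°C in HBSS/20 mM HEPES/2.5 mM probenecid, pH 7.4. […] Three independent experiments.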
# [2] = test system: amphetamine-induced hyperlocomotion in rats; assay: Amphetamine-induced hyperlocomotion; format: in vivo, rat; details: 56.6 mg/kg i.p., 30-min pretreatment; 1 mg/kg s.c. amphetamine; 60 min
# rat M4 mAChR = molecular target: T2, rat M4 mAChR (Rattus norvegicus, UniProt P08485); format: cell-based; details: for EC50: potentiation of an EC20 concentration of ACh
# T2 sequence (P08485 1-478): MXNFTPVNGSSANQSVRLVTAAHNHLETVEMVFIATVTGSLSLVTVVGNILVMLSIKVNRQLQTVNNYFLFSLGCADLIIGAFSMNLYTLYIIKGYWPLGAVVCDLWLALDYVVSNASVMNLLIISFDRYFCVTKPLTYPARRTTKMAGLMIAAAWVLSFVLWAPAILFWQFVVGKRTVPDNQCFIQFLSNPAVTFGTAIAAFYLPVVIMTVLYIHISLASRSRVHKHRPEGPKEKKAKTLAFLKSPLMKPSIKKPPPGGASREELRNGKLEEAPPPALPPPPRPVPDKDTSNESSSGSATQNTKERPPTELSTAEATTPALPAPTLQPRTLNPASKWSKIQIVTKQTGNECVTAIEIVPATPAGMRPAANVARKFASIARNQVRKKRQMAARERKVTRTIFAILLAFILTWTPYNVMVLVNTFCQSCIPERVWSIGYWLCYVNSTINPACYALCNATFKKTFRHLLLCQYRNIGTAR
# panel of 16 GPCRs = assay: Millipore GPCR Profiler functional panel; format: cell-based
# How it was run: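 Outsourced functional screening paradigm covering 16 GPCRs, chosen as family A subtypes among the closest relatives of mAChRs. Test compound was assessed for agonist, antagonist and allosteric potentiator activity by its effect on full concentration-response curves of each receptor's agonist.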
# M5 mAChR = molecular target: T3, M5 mAChR (Homo sapiens, UniProt P08912); assay: Calcium mobilization selectivity assay, CHO K1 cells expressing M5; format: cell-based; details: 30 µM compound
# T3 sequence (P08912 1-532): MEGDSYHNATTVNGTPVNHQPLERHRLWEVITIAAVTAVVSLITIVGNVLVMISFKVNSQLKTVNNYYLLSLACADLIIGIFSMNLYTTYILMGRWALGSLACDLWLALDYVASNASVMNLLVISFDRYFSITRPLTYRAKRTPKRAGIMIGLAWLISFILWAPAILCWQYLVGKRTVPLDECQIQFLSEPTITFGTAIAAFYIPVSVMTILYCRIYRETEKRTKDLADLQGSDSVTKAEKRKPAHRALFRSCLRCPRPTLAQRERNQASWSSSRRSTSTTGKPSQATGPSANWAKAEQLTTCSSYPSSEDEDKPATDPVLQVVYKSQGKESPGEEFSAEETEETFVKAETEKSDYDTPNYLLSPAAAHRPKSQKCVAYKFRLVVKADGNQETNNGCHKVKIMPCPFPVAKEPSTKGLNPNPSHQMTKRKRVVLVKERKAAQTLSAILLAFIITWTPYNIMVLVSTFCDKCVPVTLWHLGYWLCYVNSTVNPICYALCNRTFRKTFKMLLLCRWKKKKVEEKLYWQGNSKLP
# How it was run: as §1
# GABAA receptors = assay: MDS Pharma LeadProfiling Screen, flunitrazepam binding; details: 10 µM
# log P = format: physicochemical
# [3] = molecular target: T4, human M4 muscarinic receptor (Homo sapiens, UniProt P08173)
# T4 sequence (P08173 1-479): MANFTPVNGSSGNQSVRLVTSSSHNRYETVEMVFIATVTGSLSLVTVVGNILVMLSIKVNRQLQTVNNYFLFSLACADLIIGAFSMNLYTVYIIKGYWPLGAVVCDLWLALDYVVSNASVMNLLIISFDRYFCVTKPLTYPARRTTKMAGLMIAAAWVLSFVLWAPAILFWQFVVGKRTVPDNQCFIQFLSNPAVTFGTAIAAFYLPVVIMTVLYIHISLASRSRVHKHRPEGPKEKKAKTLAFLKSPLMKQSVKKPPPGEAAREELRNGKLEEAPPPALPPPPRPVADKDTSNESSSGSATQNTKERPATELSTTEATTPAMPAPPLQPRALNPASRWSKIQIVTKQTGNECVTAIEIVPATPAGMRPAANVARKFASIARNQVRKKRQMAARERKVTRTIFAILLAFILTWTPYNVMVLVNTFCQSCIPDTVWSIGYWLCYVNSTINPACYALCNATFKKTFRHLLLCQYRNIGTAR
# M3 mAChR, sequence (P20309 whole entry): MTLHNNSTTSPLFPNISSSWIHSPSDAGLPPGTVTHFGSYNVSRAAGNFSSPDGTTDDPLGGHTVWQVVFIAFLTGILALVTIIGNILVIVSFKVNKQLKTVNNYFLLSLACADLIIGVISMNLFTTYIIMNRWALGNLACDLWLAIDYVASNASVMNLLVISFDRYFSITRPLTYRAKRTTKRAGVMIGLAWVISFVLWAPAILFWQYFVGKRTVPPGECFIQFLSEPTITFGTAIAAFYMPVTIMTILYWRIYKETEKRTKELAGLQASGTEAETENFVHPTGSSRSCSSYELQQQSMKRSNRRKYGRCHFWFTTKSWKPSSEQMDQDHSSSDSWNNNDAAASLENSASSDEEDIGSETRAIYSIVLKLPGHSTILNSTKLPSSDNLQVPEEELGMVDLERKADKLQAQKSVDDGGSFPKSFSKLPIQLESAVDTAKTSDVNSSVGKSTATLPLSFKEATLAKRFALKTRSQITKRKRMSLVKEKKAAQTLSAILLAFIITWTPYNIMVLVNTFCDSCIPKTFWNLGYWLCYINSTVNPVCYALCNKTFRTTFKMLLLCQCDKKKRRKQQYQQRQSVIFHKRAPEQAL
structure (smiles),measurement,setting,value
"Cc1cc(C)c2c(N)c(C(=O)NCc3ccc4c(c3)OCO4)sc2n1 [VU0152099, 3-amino-N-(benzo[d][1,3]dioxol-5-ylmethyl)-4,6-dimethylthieno[2,3-b]pyridine carboxamide]",potentiator activity at M1,M1,had no potentiator activity at M1
same,formulation into homogeneous dosing solution,[1],afforded homogeneous dosing solutions in multiple vehicles acceptable for in vivo studies
same,shift in the ACh CRC at M3,M3 mAChR,No shift in the ACh CRC was observed
same,effect on amphetamine-induced hyperlocomotion,[2],produced robust decreases in amphetamine-induced hyperlocomotion
same,maximal leftward shift of the ACh CRC,rat M4 mAChR; 30 µM compound,30 fold
same,response in the absence of an ACh EC20 (agonist activity),rat M4 mAChR; compound alone,neither VU0152099 nor VU0152100 elicited a response
same,Rat M4 Ach -Fold Shift,"rat M4 mAChR; leftward shift of ACh CRC, average of at least three determinations",29.7 fold
same,EC50,rat M4 mAChR; read-out: M4 PAM activity EC50,0.403 µM
same,EC50,"rat M4 mAChR; read-out: Rat M4 EC50, average of at least three determinations",0.4 µM
same,"agonist activity, compound alone",panel of 16 GPCRs; data not shown,no agonist activity at any receptor studied
same,allosteric potentiator activity at the other GPCR subtypes,panel of 16 GPCRs; full agonist CRCs,had no allosteric potentiator activity at any of the other GPCR subtypes tested
same,shift in the ACh CRC at M5,M5 mAChR,No shift in the ACh CRC was observed
same,displacement of flunitrazepam binding,GABAA receptors,51%
same,log P,log P,3.65
same,leftward shift in the ACh CRC,[3]; 10 µM compound,≈ 30 fold
same,maximal response to ACh,[3]; in presence of compound,approximately 130%
